ChEMBL document CHEMBL1147085, “Metabolism and pharmacokinetics of a novel Src kinase inhibitor TG100435 ([7-(2,6-dichloro-phenyl)-5-methyl-benzo[1,2,4]triazin-3-yl]-[4-(2-pyrrolidin-1-yl-ethoxy)-phenyl]-amine) and its active N-oxide metabolite TG100855 …” (Drug Metab Dispos, 2007)

How the values were obtained:
[1] = Cmax in BALB/c mouse at 25 mg/kg, po; format: ADME, organism-based; design: dose 25 mg/kg, route oral; conditions: in vivo
Summary of the method: (§1)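 Male BALB/c mice (~25 g); fasted overnight for single p.o. dosing, not fasted for i.v. or i.p. dosing. Composite blood sampling, n=3 per time point: 5, 15, 30 min, 1, 3, 6, 24, 48 hr after i.v. dose; 0.5, 1, 3, 5, 8, 24, 30, 48 hr after p.o. or i.p. dose. Heparinized plasma, both parent and N-oxide measured by LC/MS/MS (MRM 494.2/98.1 and 510.2/98.1); non-compartmental analysis, AUC by linear trapezoidal rule.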

[2] = AUC (0 to infinity) in Sprague-Dawley rat at 30 mg/kg, po; format: ADME, organism-based; design: time infinity, dose 30 mg/kg, route oral; conditions: plasma
[3] = Half life in Sprague-Dawley rat at 5 mg/kg, iv; format: ADME, organism-based; design: dose 5 mg/kg, route intravenous; conditions: in vivo
[4] = Volume of distribution in BALB/c mouse at 5 mg/kg, iv; format: ADME, organism-based; design: dose 5 mg/kg, route intravenous; conditions: in vivo
[5] = AUC (0 to infinity) in Sprague-Dawley rat at 25 mg/kg, po; format: ADME, organism-based; design: time infinity, dose 25 mg/kg, route oral; conditions: plasma
[6] = AUC (0 to last) in Beagle dog at 25 mg/kg, po; format: ADME, organism-based, Canis lupus familiaris; design: dose 25 mg/kg, route oral, time 0 - last; conditions: plasma
[7] = AUC (0 to infinity) in BALB/c mouse at 5 mg/kg, iv; format: ADME, organism-based; design: time infinity, dose 5 mg/kg, route intravenous; conditions: plasma; summary of the method: as §1
[8] = AUC (0 to last) in Sprague-Dawley rat at 25 mg/kg, po; format: ADME, organism-based; design: time 0 - last, dose 25 mg/kg, route oral; conditions: plasma
[9] = Volume of distribution in Beagle dog at 5 mg/kg, iv; format: ADME, organism-based, Canis lupus familiaris; design: dose 5 mg/kg, route intravenous; conditions: in vivo
[10] = Clearance in Sprague-Dawley rat at 5 mg/kg, iv; format: ADME, organism-based; design: dose 5 mg/kg, route intravenous; conditions: in vivo
[11] = AUC (0 to infinity) in BALB/c mouse at 40 mg/kg, po; format: ADME, organism-based; design: time infinity, dose 40 mg/kg, route oral; conditions: plasma; summary of the method: as §1
[12] = Half life in Beagle dog at 5 mg/kg, iv; format: ADME, organism-based, Canis lupus familiaris; design: dose 5 mg/kg, route intravenous; conditions: in vivo
[13] = Bioavailability in Beagle dog at 25 mg/kg, po; format: ADME, organism-based, Canis lupus familiaris; conditions: in vivo
[14] = Half life in BALB/c mouse at 5 mg/kg, iv; format: ADME, organism-based; design: dose 5 mg/kg, route intravenous; conditions: in vivo; summary of the method: as §1
[15] = AUC (0 to infinity) in Beagle dog at 5 mg/kg, iv; format: ADME, organism-based, Canis lupus familiaris; design: time infinity, dose 5 mg/kg, route intravenous; conditions: plasma
[16] = Cmax in Beagle dog at 25 mg/kg, po; format: ADME, organism-based, Canis lupus familiaris; design: dose 25 mg/kg, route oral; conditions: in vivo
[17] = Clearance in BALB/c mouse at 5 mg/kg, iv; format: ADME, organism-based; design: dose 5 mg/kg, route intravenous; conditions: in vivo; summary of the method: as §1
[18] = Bioavailability in Sprague-Dawley rat at 25 mg/kg, po; format: ADME, organism-based; conditions: in vivo
[19] = Drug level in BALB/c mouse plasma at 5 mg/kg, iv; format: ADME, organism-based; design: dose 5 mg/kg, route intravenous; summary of the method: as §1
[20] = AUC (0 to infinity) in Sprague-Dawley rat at 5 mg/kg, iv; format: ADME, organism-based; design: time infinity, dose 5 mg/kg, route intravenous; conditions: plasma
Canis familiaris = test: Bioavailability in Beagle dog assessed as AUC of ([7-(2,6-Dichloro-phenyl)-5-methyl-benzo[1,2,4]triazin-3-yl]-{4-[2-(1-pyrrolidin-1-yl-ethoxy)-phenyl]-amine) at 25 mg/kg, po; format: ADME, organism-based, Canis lupus familiaris; conditions: in vivo
[21] = Drug level in Beagle dog plasma at 5 mg/kg, iv; format: ADME, organism-based, Canis lupus familiaris; design: dose 5 mg/kg, route intravenous
[22] = AUC (0 to infinity) in Beagle dog at 25 mg/kg, po; format: ADME, organism-based, Canis lupus familiaris; design: time infinity, dose 25 mg/kg, route oral; conditions: plasma
[23] = Clearance in Beagle dog at 5 mg/kg, iv; format: ADME, organism-based, Canis lupus familiaris; design: dose 5 mg/kg, route intravenous; conditions: in vivo
[24] = AUC (0 to infinity) in BALB/c mouse at 25 mg/kg, po; format: ADME, organism-based; design: time infinity, dose 25 mg/kg, route oral; conditions: plasma; summary of the method: as §1
[25] = Drug level in Sprague-Dawley rat plasma at 5 mg/kg, iv; format: ADME, organism-based; design: dose 5 mg/kg, route intravenous
[26] = Volume of distribution in Sprague-Dawley rat at 5 mg/kg, iv; format: ADME, organism-based; design: dose 5 mg/kg, route intravenous; conditions: in vivo
[27] = Tmax in Sprague-Dawley rat at 25 mg/kg, po; format: ADME, organism-based; design: dose 25 mg/kg, route oral; conditions: in vivo
[28] = AUC (0 to last) in BALB/c mouse at 25 mg/kg, po; format: ADME, organism-based; design: time 0 - last, dose 25 mg/kg, route oral; conditions: plasma; summary of the method: as §1

Q: With `Cc1cc(-c2c(Cl)cccc2Cl)cc2nnc(Nc3ccc(OCCN4CCCC4)cc3)nc12` as the compound, how does the Cmax [1] read?
A: 618 ng/mL

Q: What about the AUC(0-inf) [2] of the same compound?
A: 8120 ng·h/mL

Q: What about the half-life [3] of the same compound?
A: 8.9 h

Q: And the Vd [4]?
A: 9.4 L/kg

Q: What about the AUC(0-inf) [5] of the same compound?
A: 8010 ng·h/mL

Q: What about the AUC(0-t) [6] of the same compound?
A: 2540 ng·h/mL

Q: What about the AUC(0-inf) [7] of the same compound?
A: 4140 ng·h/mL

Q: What about the AUC(0-t) [8] of the same compound?
A: 7980 ng·h/mL

Q: And the Vd [9]?
A: 18.7 L/kg

Q: And the clearance [10]?
A: 12.7 mL/min/kg

Q: And the AUC(0-inf) [11]?
A: 35100 ng·h/mL

Q: And the half-life [12]?
A: 15.1 h

Q: What about the bioavailability [13] of the same compound?
A: 10.7%

Q: And the half-life [14]?
A: 5.4 h

Q: What about the AUC(0-inf) [15] of the same compound?
A: 5800 ng·h/mL

Q: What about the Cmax [16] of the same compound?
A: 102 ng/mL

Q: And the clearance [17]?
A: 20.1 mL/min/kg

Q: And the bioavailability [18]?
A: 23%

Q: What about the C0 [19] of the same compound?
A: 873 ng/mL

Q: What about the AUC(0-inf) [20] of the same compound?
A: 7030 ng·h/mL

Q: And the AUC (Canis familiaris)?
A: 6470 ng·h/mL

Q: What about the C0 [21] of the same compound?
A: 1660 ng/mL

Q: What about the AUC(0-inf) [22] of the same compound?
A: 3110 ng·h/mL

Q: What about the clearance [23] of the same compound?
A: 14.5 mL/min/kg

Q: And the AUC(0-inf) [24]?
A: 15300 ng·h/mL

Q: And the C0 [25]?
A: 1650 ng/mL

Q: What about the Vd [26] of the same compound?
A: 9.4 L/kg

Q: What about the Tmax [27] of the same compound?
A: 8 h

Q: What about the AUC(0-t) [28] of the same compound?
A: 15000 ng·h/mL
